# Tests used:
# [1] = target: T1, Nuclear receptor subfamily 1 group I member 3 (Mus musculus, UniProt O35627, F171L); conditions: HEK293, mouse
# [2] = target: T2, Nuclear receptor subfamily 1 group I member 3 (Mus musculus, UniProt O35627, Y336A); conditions: HEK293, mouse
# [3] = target: T2, Nuclear receptor subfamily 1 group I member 3; test: Activation of mouse CAR Y336A mutant expressed in HEK293 cells at 10 uM by mammalian one-hybrid assay; type: cell-based; conditions: hek293, 10 µM
# Method in brief: (§1)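 GAL4 DBD fused to mouse CAR LBD (residues 118-358), wild type or point mutant, cotransfected with UASx4-tk-luc reporter and pCMVβ into HEK293 cells. Cells cultured with DMSO (0.1% v/v) or compound (final 1, 2 or 10 µM). Lysed 24 h post-transfection. Luciferase normalized to β-galactosidase, expressed relative to empty GAL4 vector (=1.0). Mean ± SD, three independent experiments.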
# [4] = target: T1, Nuclear receptor subfamily 1 group I member 3; conditions: HEK293, mouse; remark: listed apart in the source
# [5] = target: T3, Nuclear receptor subfamily 1 group I member 3 (Mus musculus, UniProt O35627, F171A); test: Enhancement of nuclear co-repressor receptor binding to mouse CAR F171A mutant […] at 10 uM by yeast two-hybrid assay; type: cell-based
# T3 sequence (O35627 whole entry F171A, the tested form may be a part): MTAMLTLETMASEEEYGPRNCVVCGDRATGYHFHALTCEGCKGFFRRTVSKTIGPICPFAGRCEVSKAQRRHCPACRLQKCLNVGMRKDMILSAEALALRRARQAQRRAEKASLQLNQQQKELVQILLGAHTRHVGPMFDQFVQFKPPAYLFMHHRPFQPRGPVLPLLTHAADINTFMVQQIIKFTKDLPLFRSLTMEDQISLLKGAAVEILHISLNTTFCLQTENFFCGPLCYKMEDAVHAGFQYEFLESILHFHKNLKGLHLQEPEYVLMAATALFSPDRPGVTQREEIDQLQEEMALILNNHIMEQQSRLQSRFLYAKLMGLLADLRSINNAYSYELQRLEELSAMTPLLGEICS
# Method in brief: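 Yeast two-hybrid assay. Yeast co-expressing wild-type or mutant mouse CAR LBD and the NCoR partner were selected on SD plates lacking leucine and tryptophan. Pooled, amplified colonies were treated with DMSO or test chemical for 3.5 h. β-galactosidase activity was normalized to cell density and referenced to the 10 µM androstenol interaction (=100). Mean ± standard deviation of two determinations, each in triplicate.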
# [6] = target: T4, Nuclear receptor subfamily 1 group I member 3 (Mus musculus, UniProt O35627, L253F); test: Effect on nuclear co-repressor receptor binding to mouse CAR L253F mutant […] at 10 uM by yeast two-hybrid assay; type: cell-based; conditions: read-out: Activity
# T4 sequence (O35627 whole entry L253F, the tested form may be a part): as the sequence (O35627 whole entry F171A, the tested form may be a part) above, with A171F, L253F counted along it
# Method in brief: (§2)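 Yeast expressing wild-type or mutant mouse CAR LBD plus NCoR, selected on SD plates lacking leucine and tryptophan. Pooled colonies treated with DMSO or compound for 3.5 h. β-Galactosidase activity normalized to cell density. Reference is 10 µM androstenol (=100). Mean ± SD of two independent determinations, each in triplicate.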
# [7] = target: Nuclear receptor subfamily 1 group I member 3 (Mus musculus, UniProt O35627, S251L); test: Decrease in mouse CAR S251L mutant activation expressed in HEK293 cells at 2 uM by mammalian one-hybrid assay; type: cell-based; conditions: read-out: Activity
# Nuclear receptor subfamily 1 group I member 3 (Mus musculus, UniProt O35627, S251L), sequence (O35627 whole entry S251L, the tested form may be a part): as the sequence (O35627 whole entry F171A, the tested form may be a part) above, with A171F, S251L counted along it
# Method in brief: (§3)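 GAL4-DBD fused to mouse CAR LBD (residues 118-358), wild-type or point mutant, cotransfected with UASx4-tk-luc reporter and pCMVβ into HEK293 cells. Cells were exposed to final 1 µM, 2 µM or 10 µM test chemical, or 0.1% v/v DMSO, for 24 h after transfection. Luciferase was normalized to β-galactosidase and set against empty GAL4 vector (=1.0). Mean ± standard deviation, three independent experiments.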
# [8] = target: T4, Nuclear receptor subfamily 1 group I member 3; test: Decrease in nuclear co-repressor receptor binding to mouse CAR L253F mutant […] at 2 uM by yeast two-hybrid assay; type: cell-based; conditions: read-out: Activity
# Method in brief: (§4)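 Yeast two-hybrid: yeast expressing wild-type or mutant mouse CAR LBD plus SRC-1 or NCoR, selected on SD medium lacking Leu and Trp. Pooled colonies treated with DMSO or test chemical for 3.5 h. β-Galactosidase normalized to cell density. SRC-1 reference: wild-type + DMSO = 100. NCoR reference: 10 µM androstenol = 100. Mean ± SD, two independent determinations, each in triplicate.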
# [9] = target: T5, Nuclear receptor subfamily 1 group I member 3 (Mus musculus, UniProt O35627, I252L); test: Enhancement of steroid receptor coactivator 1 binding to mouse CAR I252L mutant […] at 2 uM by yeast two-hybrid assay; type: cell-based
# T5 sequence (O35627 whole entry I252L): as the sequence (O35627 whole entry F171A, the tested form may be a part) above, with A171F, I252L counted along it
# Method in brief: as §4
# [10] = target: Nuclear receptor subfamily 1 group I member 3 (Mus musculus, UniProt O35627, H213A); test: Enhancement of nuclear co-repressor receptor binding to mouse CAR H213A mutant […] at 2 uM by yeast two-hybrid assay; type: cell-based
# Nuclear receptor subfamily 1 group I member 3 (Mus musculus, UniProt O35627, H213A), sequence (O35627 whole entry H213A): as the sequence (O35627 whole entry F171A, the tested form may be a part) above, with A171F, H213A counted along it
# Method in brief: as §4
# [11] = target: T1, Nuclear receptor subfamily 1 group I member 3; test: Decrease in mouse CAR F171L mutant activation expressed in HEK293 cells at 2 uM by mammalian one-hybrid assay; type: cell-based; conditions: read-out: Activity
# Method in brief: as §3
# [12] = target: T3, Nuclear receptor subfamily 1 group I member 3; test: Effect on nuclear co-repressor receptor binding to mouse CAR F171A mutant […] at 1 uM by yeast two-hybrid assay; type: cell-based
# Method in brief: as §2
# [13] = target: T5, Nuclear receptor subfamily 1 group I member 3; test: Enhancement of steroid receptor coactivator 1 binding to mouse CAR I252L mutant […] at 1 uM by yeast two-hybrid assay; type: cell-based
# Method in brief: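 Yeast two-hybrid assay. Yeast co-expressing wild-type or mutant mouse CAR LBD and the SRC-1 partner were selected on SD plates lacking leucine and tryptophan. Random colonies were pooled and amplified, then treated with DMSO or test chemical for 3.5 h. β-galactosidase activity was normalized to cell density and set relative to wild-type mCAR + SRC-1 with DMSO (=100). Mean ± standard deviation of two determinations, each in triplicate.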
# [14] = target: Nuclear receptor subfamily 1 group I member 3 (Mus musculus, UniProt O35627, T350M); test: Decrease in steroid receptor coactivator 1 binding to mouse CAR T350M mutant […] at 1 uM by yeast two-hybrid assay; type: cell-based; conditions: read-out: Activity
# Nuclear receptor subfamily 1 group I member 3 (Mus musculus, UniProt O35627, T350M), sequence (O35627 whole entry T350M): as the sequence (O35627 whole entry F171A, the tested form may be a part) above, with A171F, T350M counted along it
# Method in brief: as §2, with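 “SRC-1,” for “NCoR,”, “wild-type CAR + SRC-1 with DMSO” for “10 µM androstenol”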
# [15] = target: Nuclear receptor subfamily 1 group I member 3 (Mus musculus, UniProt O35627, L212A); test: Activation of mouse CAR L212A mutant expressed in HEK293 cells at 1 uM by mammalian one-hybrid assay; type: cell-based; conditions: hek293, 1 µM
# Nuclear receptor subfamily 1 group I member 3 (Mus musculus, UniProt O35627, L212A), sequence (O35627 whole entry L212A): as the sequence (O35627 whole entry F171A, the tested form may be a part) above, with A171F, L212A counted along it
# Method in brief: as §1
# [16] = target: T6, Nuclear receptor subfamily 1 group I member 3 (Mus musculus, UniProt O35627); test: Activation of wild type mouse CAR expressed in HEK293 cells at 10 uM by mammalian one-hybrid assay; conditions: hek293, 10 µM
# T6 sequence (O35627 whole entry): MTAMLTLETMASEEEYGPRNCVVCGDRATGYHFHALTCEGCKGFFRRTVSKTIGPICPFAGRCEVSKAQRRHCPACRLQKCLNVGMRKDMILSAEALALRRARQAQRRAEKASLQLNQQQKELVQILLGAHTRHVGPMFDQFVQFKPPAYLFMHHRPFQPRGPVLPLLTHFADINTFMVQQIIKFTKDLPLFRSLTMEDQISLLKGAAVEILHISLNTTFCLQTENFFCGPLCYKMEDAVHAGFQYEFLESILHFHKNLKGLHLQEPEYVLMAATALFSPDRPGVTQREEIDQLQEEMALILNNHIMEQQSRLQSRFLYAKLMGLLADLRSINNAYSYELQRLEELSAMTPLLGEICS
# T1 sequence (O35627 whole entry F171L): as the sequence (O35627 whole entry F171A, the tested form may be a part) above, with A171L counted along it
# T2 sequence (O35627 whole entry Y336A): as the sequence (O35627 whole entry F171A, the tested form may be a part) above, with A171F, Y336A counted along it
structure (smiles),measurement,setting,value
C[C@]12CC[C@@H](O)C[C@@H]1CC[C@@H]1[C@@H]2CC[C@]2(C)C=CC[C@@H]12 [ANDROSTENOL],activity at 10 µM,[1],< 50%
same,activity at 10 µM,[2],< 50%
COc1ccc(C(c2ccc(OC)cc2)C(Cl)(Cl)Cl)cc1 [METHOXYCHLOR],Activity,[3],< 50%
same,activity at 10 µM,[4],< 50%
same,Activity,[5],>= 50%
same,activity at 10 µM,[6],< 50%
Clc1ccccc1C(c1ccccc1)(c1ccccc1)n1ccnc1 [CLOTRIMAZOLE],inhibition at 2 µM,[7],< 50%
same,inhibition at 2 µM,[8],≥ 50%
same,Activity,[9],>= 50%
same,Activity,[10],> 150%
same,inhibition at 2 µM,[11],50%
Clc1cnc(Oc2ccc(Oc3ncc(Cl)cc3Cl)cc2)c(Cl)c1,Activity,[12],< 50%
same,Activity,[13],>= 50%
same,inhibition at 1 µM,[14],≥ 50%
same,Activity,[15],< 50%
COc1ccc(C(=O)CCCc2ccccc2)cc1,activity at 10 µM,[1],< 50%
same,Activity,[16],40%
same,Activity,[5],>= 50%
same,activity at 10 µM,[6],< 50%

# From ChEMBL document CHEMBL1152300, “Ligand specificity of constitutive androstane receptor as probed by induced-fit docking and mutagenesis” (J Med Chem, 2008)
